In ChEMBL document CHEMBL1122058, “Agents for the treatment of brain injury. 1. (Aryloxy)alkanoic acids” (J Med Chem, 1982):
The source made the active and inactive calls. The rule behind the calls is not given here.

Columns and labels:
Canis familiaris [1] = species on record: Canis familiaris; assay: Relative salidiuretic efficacy was scored in dog; moderate; type: functional, organism-based; settings: Canis lupus familiaris; Urine
Felis catus [2] = species on record: Felis catus; assay: In vitro inhibition of HCO3- stimulated swelling in cat cerebrocortical tissue slice; type: functional; settings: read-out: I 50
How it was run: (§1)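 Cat cerebral cortex slices (~150 mg, 0.5 mm) incubated aerobically 60 min at 37 °C in K+-rich (27 mM) Hepes-buffered saline-glucose with test compound as Na salt. HCO3- (NaHCO3 or TEAB) added from sidearm at 20 min to 10 mM final; HCO3- flasks gassed with 2.5% CO2/97.5% O2. Swelling by reweighing; Na+/K+ by flame photometry, Cl- by amperometric titration. Units: per g initial fresh weight; means ± SE, Student's t test.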

Rattus norvegicus [3] = species on record: Rattus norvegicus; assay: Relative salidiuretic efficacy was scored in Rat; weak; type: functional, organism-based; settings: Urine
Pan troglodytes [4] = species on record: Pan troglodytes; assay: Relative salidiuretic efficacy was scored in chimpanzee; weak; type: functional, organism-based; settings: Urine
[5] = Distribution coefficient (D %) between octanol and buffer of pH 7.4; type: physicochemical; settings: octanol/water
[6] = Dissociation constant (pKa) (determined in 30% EtOH); type: physicochemical
Homo sapiens [7] = species on record: Homo sapiens; assay: Relative salidiuretic efficacy was scored in human; moderate; type: functional, organism-based; settings: Urine
Pan troglodytes [8] = species on record: Pan troglodytes; assay: Relative salidiuretic efficacy was scored in chipanze; weak; type: functional, organism-based; settings: Urine
Canis familiaris [9] = species on record: Canis familiaris; assay: Relative salidiuretic efficacy was scored in dog; Marginal; type: functional, organism-based; settings: Canis lupus familiaris; Urine
Felis catus [10] = species on record: Felis catus; assay: Evaluated for Sodium ion content of Cerebrocortical slices in cat with out additions
Felis catus [11] = species on record: Felis catus; assay: Evaluated for chloride ion content of Cerebrocortical slices in cat with addition of Sodium Bicarbonate (NaHCO3).; type: functional; how it was run: as §1
Felis catus [12] = species on record: Felis catus; assay: In vitro inhibition of tissue swelling of Cerebrocortical slices from cat with out additions; type: functional; how it was run: as §1
Felis catus [13] = species on record: Felis catus; assay: Evaluated for Sodium ion content of Cerebrocortical slices in cat with addition of Triethylammonium Bicarbonate (TEAB).; type: functional; how it was run: as §1
Pan troglodytes [14] = species on record: Pan troglodytes; assay: Relative salidiuretic efficacy was scored in chimpanzee; moderate; type: functional, organism-based; settings: Urine
Felis catus [15] = species on record: Felis catus; assay: (§2) Evaluated for chloride ion content of Cerebrocortical slices in cat with out additions; type: functional; how it was run: as §1
Felis catus [16] = species on record: Felis catus; assay: Evaluated for Sodium ion content of Cerebrocortical slices in cat with out additions; type: functional; how it was run: as §1
[17] = Compound was tested for bicarbonate stimulated swelling of Cerebrocortical slices from cat with addition of Triethylammonium Bicarbonate (TEAB) (in vitro); type: functional; how it was run: as §1
Rattus norvegicus [18] = species on record: Rattus norvegicus; assay: Relative salidiuretic efficacy was scored in Rat; moderate; type: functional, organism-based; settings: Urine
Felis catus [19] = species on record: Felis catus; assay: (§3) Evaluated for Potassium ion content of Cerebrocortical slices in cat with out additions; type: functional; how it was run: as §1
Felis catus [20] = assay: Mortality of animals recorded as the number of animals dead out of the total animals (42) taken for the study at dose 1 mg/kg; type: functional
How it was run: (§4)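 Adult conditioned cats (2.5–4 kg) under iv methohexital (13.25 mg/kg, plus 2.75 mg/kg if needed) received machine-induced acceleration/deceleration head injury. Forty min later they were paralysed with gallamine and ventilated with 6% O2/94% N2 for 60 min (arterial pO2 23 ± 1 torr). Drug was given iv 20 min post-injury, before hypoxemia. Mortality was scored as dead/total, chi-square tested.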

[21] = Compound was tested for bicarbonate stimulated swelling of Cerebrocortical slices from cat with addition of Sodium Bicarbonate (NaHCO3) (in vitro); how it was run: as §1
Felis catus [22] = species on record: Felis catus; assay: as §2; type: functional; how it was run: as §1; remark: listed apart in the source
Felis catus [23] = species on record: Felis catus; assay: In vitro inhibition of tissue swelling of Cerebrocortical slices from cat with out additions
Felis catus [24] = species on record: Felis catus; assay: In vitro inhibition of tissue swelling of Cerebrocortical slices from cat with addition of Sodium Bicarbonate (NaHCO3).; type: functional; how it was run: as §1
Felis catus [25] = species on record: Felis catus; assay: Evaluated for Potassium ion content of Cerebrocortical slices in cat with addition of Sodium Bicarbonate (NaHCO3).; type: functional; how it was run: as §1
Felis catus [26] = species on record: Felis catus; assay: Evaluated for Potassium ion content of Cerebrocortical slices in cat with addition of Triethylammonium Bicarbonate (TEAB).; type: functional; how it was run: as §1
Felis catus [27] = species on record: Felis catus; assay: In vitro inhibition of tissue swelling of Cerebrocortical slices from cat with addition of Triethylammonium Bicarbonate (TEAB).; type: functional; how it was run: as §1
Felis catus [28] = species on record: Felis catus; assay: as §3; type: functional; how it was run: as §1; remark: listed apart in the source
Felis catus [29] = species on record: Felis catus; assay: Evaluated for Sodium ion content of Cerebrocortical slices in cat with addition of Sodium Bicarbonate (NaHCO3).; type: functional; how it was run: as §1
Felis catus [30] = species on record: Felis catus; assay: Evaluated for chloride ion content of Cerebrocortical slices in cat with addition of Triethylammonium Bicarbonate (TEAB).; type: functional; how it was run: as §1
Pan troglodytes [31] = species on record: Pan troglodytes; assay: Relative salidiuretic efficacy was scored in chimpanzee; very marked; type: functional, organism-based; settings: Urine
Felis catus [32] = assay: Mortality of animals recorded as the number of animals dead out of the total animals (22) taken for the study at dose 1 mg/kg; type: functional; how it was run: as §4
Homo sapiens [33] = species on record: Homo sapiens; assay: Relative salidiuretic efficacy was scored in human; very marked; type: functional, organism-based; settings: Urine
Rattus norvegicus [34] = species on record: Rattus norvegicus; assay: Relative salidiuretic efficacy was scored in Rat; very marked; type: functional, organism-based; settings: Urine
Canis familiaris [35] = species on record: Canis familiaris; assay: Relative salidiuretic efficacy was scored in dog; marked; type: functional, organism-based; settings: Canis lupus familiaris; Urine
Felis catus [36] = assay: Mortality of animals recorded as the number of animals dead out of the total animals (16) taken for the study at dose 1 mg/kg given q.i.d.; type: functional
Felis catus [37] = assay: Mortality of animals recorded as the number of animals dead out of the total animals (39) taken for the study at dose 1 mg/kg; type: functional; how it was run: as §4
Rattus norvegicus [38] = species on record: Rattus norvegicus; assay: Relative salidiuretic efficacy was scored in Rat; Marginal; type: functional, organism-based; settings: Urine
Canis familiaris [39] = species on record: Canis familiaris; assay: Relative salidiuretic efficacy was scored in dog; very marked; type: functional, organism-based; settings: Canis lupus familiaris; Urine

With `O=C(O)COc1cc2c(c(Cl)c1Cl)C(=O)C(C1CCCC1)C2` (racemic) the Relative salidiuretic activity (Canis familiaris [1]) was “moderate”, the IC50 (Felis catus [2]) was 10 µM and the Relative salidiuretic activity (Rattus norvegicus [3]) was “moderate”. For the same compound, the Relative salidiuretic activity (Pan troglodytes [4]) was “moderate”, the Distribution [5] was 83% and the pKa [6] was 3.9. For the same compound, the Relative salidiuretic activity (Homo sapiens [7]) was “moderate”.

In the case of `O=C(O)COc1cc2c(c(Cl)c1Cl)C(=O)C(CC1CCCC1)C2` (racemic), the Relative salidiuretic activity (Pan troglodytes [8]) is reported as “Marginal”, the IC50 (Felis catus [2]) is reported as 0.01 µM and the Relative salidiuretic activity (Canis familiaris [9]) is reported as “Marginal”. The Relative salidiuretic activity (Rattus norvegicus [3]) was “Marginal”, the Distribution [5] was 97% and the pKa [6] was 3.8.

Compound `CC1(C2CCCC2)Cc2cc(OCC(=O)O)c(Cl)c(Cl)c2C1=O` (racemic) has an Activity (Felis catus [10]) of 100.4 µM/g, an Activity (Felis catus [11]) of 98.2 µM/g and a Tissue swelling (Felis catus [12]) of 179 µL/g. For the same compound, the Relative salidiuretic activity (Canis familiaris [1]) was “marked”, the Activity (Felis catus [13]) was 118.8 µM/g and the Relative salidiuretic activity (Pan troglodytes [14]) was “marked”. For the same compound, the Activity (Felis catus [15]) was 89.9 µM/g, the Activity (Felis catus [16]) was 101.6 µM/g and the IC50 (Felis catus [2]) was 0.2 µM. The Activity [17] was 100, the Relative salidiuretic activity (Rattus norvegicus [18]) was “marked” and the Activity (Felis catus [19]) was 93.5 µM/g. For the same compound, the Mortality (Felis catus [20]) was 11, the Activity [21] was 100 and the Activity (Felis catus [22]) was 90.2 µM/g. It also gave a Tissue swelling (Felis catus [23]) of 170 µL/g, a Tissue swelling (Felis catus [24]) of 268 µL/g and a Distribution [5] of 90%. The pKa [6] was 3.9, the Activity (Felis catus [25]) was 97.1 µM/g and the Activity (Felis catus [26]) was 91.4 µM/g. The Relative salidiuretic activity (Homo sapiens [7]) was “marked”, the Tissue swelling (Felis catus [27]) was 293 µL/g and the Activity (Felis catus [28]) was 94.4 µM/g. For the same compound, the Activity (Felis catus [29]) was 116.3 µM/g and the Activity (Felis catus [30]) was 104.8 µM/g.

In the case of `CC1(c2ccccc2)Cc2cc(OCC(=O)O)c(Cl)c(Cl)c2C1=O` (racemic) [INDACRINONE], the Relative salidiuretic activity (Pan troglodytes [31]) is reported as “marked”, the IC50 (Felis catus [2]) is reported as 1 µM and the Mortality (Felis catus [32]) is reported as 8. For the same compound, the Distribution [5] was 84%, the pKa [6] was 3.7 and the Relative salidiuretic activity (Homo sapiens [33]) was “marked”. The Relative salidiuretic activity (Rattus norvegicus [34]) was “marked” and the Relative salidiuretic activity (Canis familiaris [35]) was “marked”.

Compound `CC(=O)Nc1nnc(S(N)(=O)=O)s1` [ACETAZOLAMIDE] has an IC50 (Felis catus [2]) of 2000 µM, a Mortality (Felis catus [36]) of 8 and a Distribution [5] of 22%.

With `C=C(CC)C(=O)c1ccc(OCC(=O)O)c(Cl)c1Cl` [ETHACRYNIC ACID] the Relative salidiuretic activity (Pan troglodytes [31]) was “Marginal”, the IC50 (Felis catus [2]) was 1 µM and the Mortality (Felis catus [37]) was 14. For the same compound, the Relative salidiuretic activity (Rattus norvegicus [38]) was “Marginal”, the Relative salidiuretic activity (Canis familiaris [39]) was “Marginal” and the Distribution [5] was 61%. For the same compound, the Relative salidiuretic activity (Homo sapiens [33]) was “Marginal”.

For `NS(=O)(=O)c1cc(C(=O)O)c(NCc2ccco2)cc1Cl` [FUROSEMIDE], the Relative salidiuretic activity (Pan troglodytes [31]) was “Active”, the IC50 (Felis catus [2]) was 10 µM and the Relative salidiuretic activity (Canis familiaris [39]) was “Active”. For the same compound, the Distribution [5] was 28%, the Relative salidiuretic activity (Homo sapiens [33]) was “Active” and the Relative salidiuretic activity (Rattus norvegicus [34]) was “Active”.
